The record followed here is publication PMC10807744 (Journal of agricultural and food chemistry, 2023).

One experiment relates to mAb-19F2. The experiment in a line: colloidal gold immunochromatographic assay. It counts as binding, BALB/c mice. The settings on record: GICA; abstract. Put shortly: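 Colloidal gold strips were striped with […]. Tea was soaked 30 min in 50 mL boiling water, adjusted to pH 6-7, and 100 µL applied. Spikes were 2.5, 5 and 10 mg/kg. LOD was read by eye as test-line disappearance, and LOQ as IC20.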
For `CC(C)N1C(=O)N(c2ccccc2)CS/C1=N\C(C)(C)C` [Buprofezin], the “limit of quantitation (LOQ, IC20)” value was 0.0168 µg/mL.

The experiment is the same for the next values; noted with them: T/C values, buprofezin standard in 0.01 M PBS.
As to `CC(C)N1C(=O)N(c2ccccc2)CS/C1=N\C(C)(C)C` [Buprofezin], the “IC50 of the test strip” value turned out to be 0.2312 µg/mL.

The same experiment, now with this note: complete disappearance of test line visible to the naked eye.
On to `CC(C)N1C(=O)N(c2ccccc2)CS/C1=N\C(C)(C)C` [Buprofezin], for which the “detection limit (LOD)” value is listed as 500 ng/mL.

The subject of the next experiment is mAb-19F2. The experiment in a line: ic-ELISA. It counts as binding, BALB/c mice. Conditions: mAb-19F2, relative to buprofezin = 100%.
Take `CC(C)(C)N(NC(=O)c1ccccc1)C(=O)c1ccccc1` [1,2-dibenzoyl-1-(t-butyl)hydrazine]: the Cross-reactivity is under 0.18%.
Molecule `N#CN=C1SCCN1Cc1ccc(Cl)nc1` [(E)-Thiacloprid] came in with a Cross-reactivity of under 0.18%.
In turn, `C/C(=N\C#N)N(C)Cc1ccc(Cl)nc1` [Acetamiprid] returned a Cross-reactivity of under 0.18%.
On the same count and under the same terms, as for `CC(C)N1C(=O)N(c2ccccc2)CS/C1=N\C(C)(C)C` [Buprofezin], the figure is 100%; as for `O=C(NC(=O)c1ccccc1Cl)Nc1ccc(Cl)cc1` [Chlorbenzuron], under 0.18%; as for `O=C(NC(=O)c1c(F)cccc1F)Nc1cc(Cl)c(Oc2ncc(C(F)(F)F)cc2Cl)c(Cl)c1` [Chlorfluazuron], under 0.18%.
Take `Cc1cc(C)cc(C(=O)N(NC(=O)c2ccc3c(c2C)CCCO3)C(C)(C)C)c1` [Chromafenozide]: the Cross-reactivity is listed as under 0.18%.
Same read-out and setting: as for `CN/C(=N\[N+](=O)[O-])NCc1cnc(Cl)s1` [Clothianidin], the figure is under 0.18%; as for `Nc1nc(N)nc(NC2CC2)n1` [Cyromazine], under 0.18%.
The molecule `O=C(NC(=O)c1c(F)cccc1F)Nc1ccc(Cl)cc1` [Diflubenzuron] came in with a Cross-reactivity of under 0.18%.
On the same count and under the same terms, as for `CN/C(=N/CC1CCOC1)N[N+](=O)[O-]` (centres unmarked) [Dinotefuran], the figure is under 0.18%; as for `CCOC(=O)NCCOc1ccc(Oc2ccccc2)cc1` [Fenoxycarb], under 0.18%; as for `N#CCNC(=O)c1cnccc1C(F)(F)F` [Flonicamid], under 0.18%.
As for `O=C1C=C(N(Cc2ccc(Cl)nc2)CC(F)F)CO1` [Flupyradifurone], the Cross-reactivity is under 0.18%.
The same measure, in the same setting: as for `CCCC/C=N/N(Cc1ccc(Cl)nc1)/C(N)=N/[N+](=O)[O-]` [Guadipyr], the figure is under 0.18%; as for `O=C(NC(=O)c1c(F)cccc1F)Nc1cc(Cl)c(OC(F)(F)C(F)F)c(Cl)c1` [Hexaflumuron], under 0.18%; as for `O=[N+]([O-])/N=C1\NCCN1Cc1cnc(Cl)s1` [Imidaclothiz], under 0.18%.
On the same count and under the same terms, the same measure for `O=C(NC(=O)c1c(F)cccc1F)Nc1cc(Cl)c(OC(F)(F)C(F)C(F)(F)F)cc1Cl` (centres unmarked) [Lufenuron]: under 0.18%.
Same read-out and setting: as for `CCN(Cc1ccc(Cl)nc1)/C(=C/[N+](=O)[O-])NC` [Nitenpyram], the figure is under 0.18%; as for `CCCOC1CC(C)C([N+](=O)[O-])=C2N(Cc3ccc(Cl)nc3)CCN21` (centres unmarked) [Paichongding(IPP)], under 0.18%.
Take `CC(COc1ccc(Oc2ccccc2)cc1)Oc1ccccn1` (centres unmarked) [Pyriproxyfen]: the Cross-reactivity is under 0.18%.
On the same count and under the same terms, the same measure for `FC(F)(F)c1ccc(OCCCOc2c(Cl)cc(OCC=C(Cl)Cl)cc2Cl)nc1` [Pyrldalyl]: under 0.18%; for `CC(c1ccc(C(F)(F)F)nc1)S(C)(=O)=NC#N` (centres unmarked) [Sulfoxaflor]: under 0.18%.
Same read-out and setting: the same measure for `CCc1ccc(C(=O)NN(C(=O)c2cc(C)cc(C)c2)C(C)(C)C)cc1` [Tebufenozide]: under 0.18%; for `CN1COCN(Cc2cnc(Cl)s2)/C1=N\[N+](=O)[O-]` [Thiamethoxam]: under 0.18%.
Consider `O=C(NC(=O)c1ccccc1Cl)Nc1ccc(OC(F)(F)F)cc1` [Triflumuron], for which the Cross-reactivity is listed as under 0.18%.
